For 3 compounds, Activity results are on record in ChEMBL document CHEMBL1641579, “Synthesis and biological evaluation of 7-substituted-1-(3-bromophenylamino)isoquinoline-4-carbonitriles as inhibitors of myosin light chain kinase and epidermal growth factor receptor” (Bioorg Med Chem, 2011).

Test [1] deals with Casein kinase I isoform alpha (Homo sapiens) (UniProt P48729). As to the kind of experiment: Inhibition of CK1 assessed as residual activity at 10 uM. The gist of the method:
(§1)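 Kinase panel screen run as a radioactive activity assay at single compound concentration. Score reported as percent activity remaining relative to DMSO controls (100%).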

Test [2] has as its target Serine/threonine-protein kinase PLK1 (Homo sapiens) (UniProt P53350). As to the kind of experiment: Inhibition of PLK1 assessed as residual activity at 10 uM. Put shortly:
(§2)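 Panel screen by radioactive kinase assay at a single inhibitor concentration. Score is the percent activity remaining relative to DMSO controls (100%).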

Test [3] deals with Serine/threonine-protein kinase MARK2 (Homo sapiens) (UniProt Q7KZI7). As to the kind of experiment: Inhibition of MARK2 assessed as residual activity at 10 uM. The gist of the method: as §1
Serine/threonine-protein kinase MARK2 (Homo sapiens), sequence (Q7KZI7 whole entry): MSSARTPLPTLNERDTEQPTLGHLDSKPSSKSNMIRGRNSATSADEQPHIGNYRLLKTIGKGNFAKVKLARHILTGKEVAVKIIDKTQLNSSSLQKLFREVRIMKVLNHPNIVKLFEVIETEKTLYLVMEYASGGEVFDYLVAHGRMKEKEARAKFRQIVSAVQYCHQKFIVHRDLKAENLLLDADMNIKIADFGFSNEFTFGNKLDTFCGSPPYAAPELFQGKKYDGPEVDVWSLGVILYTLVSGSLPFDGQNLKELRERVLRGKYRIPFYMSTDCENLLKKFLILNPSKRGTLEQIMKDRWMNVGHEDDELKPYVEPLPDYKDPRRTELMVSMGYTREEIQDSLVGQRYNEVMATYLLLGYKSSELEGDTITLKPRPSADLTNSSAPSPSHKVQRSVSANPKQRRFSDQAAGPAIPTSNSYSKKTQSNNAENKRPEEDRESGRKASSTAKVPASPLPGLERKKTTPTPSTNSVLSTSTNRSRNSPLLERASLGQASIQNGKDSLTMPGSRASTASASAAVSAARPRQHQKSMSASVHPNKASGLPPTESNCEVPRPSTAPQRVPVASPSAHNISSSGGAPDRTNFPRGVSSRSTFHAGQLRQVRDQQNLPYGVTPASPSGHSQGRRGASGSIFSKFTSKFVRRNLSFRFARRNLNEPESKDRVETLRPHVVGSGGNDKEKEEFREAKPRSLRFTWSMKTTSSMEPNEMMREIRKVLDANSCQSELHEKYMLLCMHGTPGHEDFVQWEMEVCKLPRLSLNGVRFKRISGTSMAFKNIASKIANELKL
Test [4] addresses Serine/threonine-protein kinase PAK 4 (Homo sapiens) (UniProt O96013). Put plainly: Inhibition of PAK4 assessed as residual activity at 10 uM. The gist of the method: as §2
In test [5] the target is T1, Mitogen-activated protein kinase 15 (Homo sapiens) (UniProt Q8TD08).
T1 sequence (whole entry): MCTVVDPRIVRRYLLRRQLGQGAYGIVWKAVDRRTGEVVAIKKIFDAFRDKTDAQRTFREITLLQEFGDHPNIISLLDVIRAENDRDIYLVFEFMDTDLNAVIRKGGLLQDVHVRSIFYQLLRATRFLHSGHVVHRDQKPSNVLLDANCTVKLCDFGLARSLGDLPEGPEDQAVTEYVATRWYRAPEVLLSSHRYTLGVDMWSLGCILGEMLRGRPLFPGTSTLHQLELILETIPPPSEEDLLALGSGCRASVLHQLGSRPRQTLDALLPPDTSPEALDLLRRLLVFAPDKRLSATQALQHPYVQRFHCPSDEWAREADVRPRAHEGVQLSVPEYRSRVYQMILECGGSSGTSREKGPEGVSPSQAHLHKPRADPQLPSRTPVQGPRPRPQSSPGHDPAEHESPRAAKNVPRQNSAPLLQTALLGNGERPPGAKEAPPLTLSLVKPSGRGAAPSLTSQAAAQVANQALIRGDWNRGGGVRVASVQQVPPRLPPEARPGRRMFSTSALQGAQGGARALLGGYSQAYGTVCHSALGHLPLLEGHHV
Put plainly: Inhibition of ERK8 assessed as residual activity at 10 uM. The gist of the method:
as §1

Test [6] concerns the target Serine/threonine-protein kinase pim-2 (Homo sapiens) (UniProt Q9P1W9). As to the kind of experiment: Inhibition of PIM2 assessed as residual activity at 10 uM. Put shortly: as §2
In test [7] the target is Homeodomain-interacting protein kinase 2 (Homo sapiens) (UniProt Q9H2X6). As to the kind of experiment: Inhibition of HIPK2 assessed as residual activity at 10 uM. The gist of the method:
as §1

Test [8] concerns the target Cyclin-dependent kinase 2/cyclin A (Homo sapiens) (UniProt P24941+P20248+P78396). Put plainly: Inhibition of CDK2/CyclinA assessed as residual activity at 10 uM. Format: protein-complex assay. Put shortly: as §1
Test [9] deals with Tyrosine-protein kinase SYK (Homo sapiens) (UniProt P43405). As to the kind of experiment: Inhibition of SYK assessed as residual activity at 10 uM. The gist of the method:
as §2

In test [10] the target is T2, Serine/threonine-protein kinase Sgk1 (Homo sapiens) (UniProt O00141).
T2 sequence (whole entry): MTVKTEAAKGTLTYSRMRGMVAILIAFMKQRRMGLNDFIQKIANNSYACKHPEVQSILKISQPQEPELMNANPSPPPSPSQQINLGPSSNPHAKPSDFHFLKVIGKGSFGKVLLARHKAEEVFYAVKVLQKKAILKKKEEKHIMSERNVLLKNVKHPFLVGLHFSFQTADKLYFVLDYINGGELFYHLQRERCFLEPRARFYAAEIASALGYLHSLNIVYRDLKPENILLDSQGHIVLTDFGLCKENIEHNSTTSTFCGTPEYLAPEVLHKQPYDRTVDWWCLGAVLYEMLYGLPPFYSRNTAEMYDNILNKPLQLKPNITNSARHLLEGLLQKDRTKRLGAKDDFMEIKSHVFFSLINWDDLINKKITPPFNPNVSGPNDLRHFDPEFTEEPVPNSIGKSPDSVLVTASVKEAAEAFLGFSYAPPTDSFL
Put plainly: Inhibition of SGK1 assessed as residual activity at 10 uM. The gist of the method: as §2

Test [11] addresses Calcium/calmodulin-dependent protein kinase type 1 (Homo sapiens) (UniProt Q14012). As to the kind of experiment: Inhibition of CAMK1 assessed as residual activity at 10 uM. Put shortly:
as §1

Test [12] has as its target Mitogen-activated protein kinase 10 (Homo sapiens) (UniProt P53779). Put plainly: Inhibition of JNK3 assessed as residual activity at 10 uM. The gist of the method:
as §1

Test [13] deals with Serine/threonine-protein kinase Chk2 (Homo sapiens) (UniProt O96017). Put plainly: Inhibition of CHK2 assessed as residual activity at 10 uM. Put shortly:
as §1

Test [14] can be described thus: Inhibition of PHK assessed as residual activity at 10 uM. The gist of the method:
as §2

Test [15] deals with Tyrosine-protein kinase BTK (Homo sapiens) (UniProt Q06187). Put plainly: Inhibition of BTK assessed as residual activity at 10 uM. Put shortly: as §1
Test [16] deals with Serine/threonine-protein kinase Nek6 (Homo sapiens) (UniProt Q9HC98). Put plainly: Inhibition of NEK6 assessed as residual activity at 10 uM. The gist of the method: as §2
Serine/threonine-protein kinase Nek6 (Homo sapiens), sequence (Q9HC98 whole entry): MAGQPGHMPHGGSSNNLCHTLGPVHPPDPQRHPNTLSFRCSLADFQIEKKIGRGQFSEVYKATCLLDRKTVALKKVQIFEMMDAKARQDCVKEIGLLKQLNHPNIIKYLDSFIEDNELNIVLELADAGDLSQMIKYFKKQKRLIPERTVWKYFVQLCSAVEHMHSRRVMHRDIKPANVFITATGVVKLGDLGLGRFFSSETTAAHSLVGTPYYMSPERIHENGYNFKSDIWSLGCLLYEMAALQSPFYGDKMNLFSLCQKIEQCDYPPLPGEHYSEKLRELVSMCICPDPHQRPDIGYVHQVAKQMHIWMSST
In test [17] the target is Mitogen-activated protein kinase kinase kinase 9 (Homo sapiens) (UniProt P80192). As to the kind of experiment: Inhibition of MLK1 assessed as residual activity at 10 uM. Put shortly: as §2
Mitogen-activated protein kinase kinase kinase 9 (Homo sapiens), sequence (P80192 whole entry, looked up): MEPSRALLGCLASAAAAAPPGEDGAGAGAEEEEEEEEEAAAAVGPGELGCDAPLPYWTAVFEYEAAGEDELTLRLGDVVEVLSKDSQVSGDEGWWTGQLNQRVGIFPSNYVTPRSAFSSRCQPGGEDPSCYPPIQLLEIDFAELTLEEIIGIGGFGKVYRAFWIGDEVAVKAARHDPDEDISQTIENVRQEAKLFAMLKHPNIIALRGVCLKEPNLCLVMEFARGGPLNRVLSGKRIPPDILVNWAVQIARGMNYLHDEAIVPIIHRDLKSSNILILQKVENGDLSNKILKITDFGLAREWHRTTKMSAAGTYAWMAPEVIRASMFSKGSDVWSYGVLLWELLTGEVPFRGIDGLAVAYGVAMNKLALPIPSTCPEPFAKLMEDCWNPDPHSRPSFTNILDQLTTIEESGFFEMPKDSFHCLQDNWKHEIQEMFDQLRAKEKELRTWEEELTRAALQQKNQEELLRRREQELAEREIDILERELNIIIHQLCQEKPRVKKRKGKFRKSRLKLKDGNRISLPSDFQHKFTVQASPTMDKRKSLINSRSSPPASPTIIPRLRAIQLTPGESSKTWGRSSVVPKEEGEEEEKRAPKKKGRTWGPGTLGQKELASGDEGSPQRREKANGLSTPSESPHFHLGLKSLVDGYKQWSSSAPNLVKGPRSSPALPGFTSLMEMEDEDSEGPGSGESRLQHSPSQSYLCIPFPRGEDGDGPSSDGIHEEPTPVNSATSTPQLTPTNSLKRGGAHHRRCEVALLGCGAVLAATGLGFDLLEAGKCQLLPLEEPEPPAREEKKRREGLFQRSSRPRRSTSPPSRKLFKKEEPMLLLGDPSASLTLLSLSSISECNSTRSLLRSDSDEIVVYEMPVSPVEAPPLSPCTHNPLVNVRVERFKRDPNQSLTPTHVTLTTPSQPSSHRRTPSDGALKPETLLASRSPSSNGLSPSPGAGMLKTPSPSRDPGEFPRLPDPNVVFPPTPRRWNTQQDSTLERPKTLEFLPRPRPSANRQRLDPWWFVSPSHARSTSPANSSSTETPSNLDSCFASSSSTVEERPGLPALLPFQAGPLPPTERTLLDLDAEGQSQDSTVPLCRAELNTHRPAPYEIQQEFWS
Test [18] has as its target RAC-beta serine/threonine-protein kinase (Homo sapiens) (UniProt P31751). Put plainly: Inhibition of PKBbeta assessed as residual activity at 10 uM. Put shortly:
as §2

Test [19] has as its target T3, Mitogen-activated protein kinase 12 (Homo sapiens) (UniProt P53778).
T3 sequence (whole entry): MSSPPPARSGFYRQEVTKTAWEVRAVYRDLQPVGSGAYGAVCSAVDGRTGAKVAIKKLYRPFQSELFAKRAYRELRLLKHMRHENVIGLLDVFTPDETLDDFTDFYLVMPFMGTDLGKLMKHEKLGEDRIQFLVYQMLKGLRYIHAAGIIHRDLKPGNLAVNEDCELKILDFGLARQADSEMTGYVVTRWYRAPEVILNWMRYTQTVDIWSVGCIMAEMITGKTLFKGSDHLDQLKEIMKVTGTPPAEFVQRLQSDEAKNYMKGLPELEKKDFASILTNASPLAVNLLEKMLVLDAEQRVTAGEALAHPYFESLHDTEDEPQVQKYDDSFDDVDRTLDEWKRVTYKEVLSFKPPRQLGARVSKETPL
Put plainly: Inhibition of p38-gamma assessed as residual activity at 10 uM. Put shortly: as §2

The target of test [20] is Serine/threonine-protein kinase PAK 2 (Homo sapiens) (UniProt Q13177). As to the kind of experiment: Inhibition of PAK2 assessed as residual activity at 10 uM. Put shortly: as §2

Serine/threonine-protein kinase PAK 4 (Homo sapiens), sequence (O96013 whole entry, looked up): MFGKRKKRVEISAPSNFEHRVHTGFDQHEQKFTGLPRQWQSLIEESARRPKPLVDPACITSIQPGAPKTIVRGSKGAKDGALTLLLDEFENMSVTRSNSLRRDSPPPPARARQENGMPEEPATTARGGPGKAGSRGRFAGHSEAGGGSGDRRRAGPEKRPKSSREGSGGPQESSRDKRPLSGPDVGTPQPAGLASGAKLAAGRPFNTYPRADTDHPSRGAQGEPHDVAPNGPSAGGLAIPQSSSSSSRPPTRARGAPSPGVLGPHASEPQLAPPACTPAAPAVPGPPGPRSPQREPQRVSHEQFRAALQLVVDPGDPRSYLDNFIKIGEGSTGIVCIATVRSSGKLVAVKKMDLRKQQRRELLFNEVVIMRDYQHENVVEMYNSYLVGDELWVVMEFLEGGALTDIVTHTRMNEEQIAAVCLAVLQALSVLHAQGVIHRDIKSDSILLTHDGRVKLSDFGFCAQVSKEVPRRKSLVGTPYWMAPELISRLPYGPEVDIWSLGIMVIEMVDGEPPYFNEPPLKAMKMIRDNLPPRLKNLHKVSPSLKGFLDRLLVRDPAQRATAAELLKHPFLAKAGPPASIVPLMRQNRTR
Serine/threonine-protein kinase Chk2 (Homo sapiens), sequence (O96017 whole entry): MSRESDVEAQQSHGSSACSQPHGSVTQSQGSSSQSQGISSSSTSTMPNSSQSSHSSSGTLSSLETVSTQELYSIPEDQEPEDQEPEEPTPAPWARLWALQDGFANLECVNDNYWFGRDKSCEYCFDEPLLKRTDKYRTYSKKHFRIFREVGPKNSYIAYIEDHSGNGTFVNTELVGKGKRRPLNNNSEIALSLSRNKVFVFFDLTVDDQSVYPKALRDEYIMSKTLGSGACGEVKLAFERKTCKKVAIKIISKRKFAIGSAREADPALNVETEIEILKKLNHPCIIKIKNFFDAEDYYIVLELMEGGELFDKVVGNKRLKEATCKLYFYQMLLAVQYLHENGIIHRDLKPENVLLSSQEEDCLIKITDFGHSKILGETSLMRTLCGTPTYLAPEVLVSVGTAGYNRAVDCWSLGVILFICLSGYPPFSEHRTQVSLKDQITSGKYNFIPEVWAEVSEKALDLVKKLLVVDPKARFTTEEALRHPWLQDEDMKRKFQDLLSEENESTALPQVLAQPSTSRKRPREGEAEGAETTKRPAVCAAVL
RAC-beta serine/threonine-protein kinase (Homo sapiens), sequence (P31751 whole entry): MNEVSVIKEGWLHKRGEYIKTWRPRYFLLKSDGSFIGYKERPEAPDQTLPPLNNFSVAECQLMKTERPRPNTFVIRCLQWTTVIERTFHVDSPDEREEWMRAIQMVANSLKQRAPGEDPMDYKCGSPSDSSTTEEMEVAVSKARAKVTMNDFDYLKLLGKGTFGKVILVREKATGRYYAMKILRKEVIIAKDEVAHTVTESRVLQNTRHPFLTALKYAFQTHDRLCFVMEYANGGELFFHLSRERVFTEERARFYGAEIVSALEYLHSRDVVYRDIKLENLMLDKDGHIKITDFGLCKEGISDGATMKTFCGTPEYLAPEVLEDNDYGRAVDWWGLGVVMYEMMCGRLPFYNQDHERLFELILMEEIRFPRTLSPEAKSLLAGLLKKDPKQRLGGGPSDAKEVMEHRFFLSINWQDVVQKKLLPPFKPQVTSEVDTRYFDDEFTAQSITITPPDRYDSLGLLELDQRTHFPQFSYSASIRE
Mitogen-activated protein kinase 10 (Homo sapiens), sequence (P53779 whole entry): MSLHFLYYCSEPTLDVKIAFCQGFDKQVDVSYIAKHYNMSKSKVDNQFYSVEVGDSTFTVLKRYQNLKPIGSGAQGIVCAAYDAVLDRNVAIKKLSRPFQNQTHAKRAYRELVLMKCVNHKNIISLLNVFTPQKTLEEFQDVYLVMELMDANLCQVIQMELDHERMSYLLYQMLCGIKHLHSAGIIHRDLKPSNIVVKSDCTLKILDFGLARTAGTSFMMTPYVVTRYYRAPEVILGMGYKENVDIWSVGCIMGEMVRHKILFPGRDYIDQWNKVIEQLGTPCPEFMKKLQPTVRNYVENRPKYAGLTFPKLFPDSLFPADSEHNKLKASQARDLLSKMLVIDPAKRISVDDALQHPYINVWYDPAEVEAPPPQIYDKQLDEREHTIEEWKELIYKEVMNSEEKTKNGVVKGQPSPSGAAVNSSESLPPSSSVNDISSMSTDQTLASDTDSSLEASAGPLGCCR
Serine/threonine-protein kinase PLK1 (Homo sapiens), sequence (P53350 whole entry): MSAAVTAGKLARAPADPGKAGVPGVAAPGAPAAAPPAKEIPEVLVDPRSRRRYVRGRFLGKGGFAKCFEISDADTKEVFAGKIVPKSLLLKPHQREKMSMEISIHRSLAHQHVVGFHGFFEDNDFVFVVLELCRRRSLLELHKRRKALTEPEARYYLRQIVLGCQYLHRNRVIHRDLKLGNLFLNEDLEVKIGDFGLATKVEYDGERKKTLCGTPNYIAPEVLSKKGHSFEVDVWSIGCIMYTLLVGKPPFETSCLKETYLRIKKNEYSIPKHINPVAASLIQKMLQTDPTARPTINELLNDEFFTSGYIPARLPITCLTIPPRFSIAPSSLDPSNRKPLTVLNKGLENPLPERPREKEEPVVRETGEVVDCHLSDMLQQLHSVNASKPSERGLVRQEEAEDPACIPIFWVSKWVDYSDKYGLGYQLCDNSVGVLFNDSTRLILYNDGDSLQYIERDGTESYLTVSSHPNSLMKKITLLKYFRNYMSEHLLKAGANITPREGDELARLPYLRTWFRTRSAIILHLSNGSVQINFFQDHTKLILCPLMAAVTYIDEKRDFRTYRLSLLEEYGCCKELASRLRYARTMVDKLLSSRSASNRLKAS

As for `CN(C)C/C=C/C(=O)Nc1ccc2c(C#N)cnc(Nc3cccc(Br)c3)c2c1`, the Activity in [1] was 88%; in test [2], 84%; in test [3] it was 90%; in [4], 82%; in test [5] it was 78%; in test [6] it was 89%. In addition, the Activity in test [7] worked out at 95%; in [8], 97%; in test [9] it was 61%; in test [10], 82%; in test [11], 25%; in test [12], 83%. The Activity in test [13] stood at 51%; in test [14], 53%; in test [15], 52%; in test [16], 81%; in test [17] it was 82%; in [18] it was 37%. Further, the Activity is 84% in [19] and 81% in test [20].
`CN1CCN(CCC(=O)Nc2ccc3c(C#N)cnc(Nc4cccc(Br)c4)c3c2)CC1`: the Activity was 100% in test [1]; 86% in [2]; 100% in [3]; 86% in test [4]; 72% in test [5]; 92% in test [6]. The Activity in test [7] was 88%; in test [8] it was 100%; in [9], 77%; in [10] it was 91%; in [11], 14%; in test [12] it was 95%. Further, the Activity in test [13] amounted to 53%; in test [14], 38%; in test [15], 76%; in test [16], 100%; in test [17], 91%; in test [18] it was 87%. The values for the Activity in test [19] and in test [20] were 100% and 90%, respectively.
With `CN(C)CCCC(=O)Nc1ccc2c(C#N)cnc(Nc3cccc(Br)c3)c2c1`, the Activity in test [1] was found to be 100%; in test [2] it was 69%; in test [3], 100%; in [4] it was 94%; in test [5] it was 75%; in test [6], 89%. The Activity in test [7] turned out to be 93%; in [8], 100%; in [9] it was 64%; in [10] it was 82%; in test [11], 15%; in [12], 100%. For the same compound, the Activity in test [13] stood at 56%; in [14], 11%; in test [15], 72%; in [16], 100%; in test [17] it was 87%; in test [18] it was 85%. Moreover, the figures for the Activity in [19] and in test [20] were 100% and 80%, respectively.
